This note sets out measurements from paper PMC11170203 (Saudi Pharmaceutical Journal : SPJ, 2024).

The target in assay [1] is collagenase from Clostridium histolyticum. Description: Collagenase enzyme inhibitory assay. The class given is biochemical. Conditions: concentration range 15.63–1000 µg/mL. The method in brief: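 Clostridium histolyticum collagenase (0.1 mg/mL) is preincubated with the test extract in tricine buffer (50 mM tricine, 10 mM CaCl2, 400 mM NaCl, pH 7.5) for 20 min at 37 °C. FALGPA substrate (1 mM solution) is added, and absorbance is read at 335 nm after 15 min. EGCG is the positive control. IC50 is taken from dose-response curves of % inhibition, with three independent experiments.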

Assay [2] concerns the target porcine pancreatic elastase (Sus scrofa, UniProt P00772). The experiment in a line: Elastase enzyme inhibitory assay. The class given is biochemical. As to conditions: concentration range 15.63–1000 µg/mL. Summed up: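 Porcine pancreatic elastase and the test extract in Tris-HCl (100 mM, pH 8.0) are incubated 5 min at 37 °C. The reaction is started with succinyl-Ala-Ala-Ala-p-nitroanilide (4.4 mM solution in Tris-HCl), and absorbance is read at 410 nm. EGCG is the positive control and distilled water the negative control. IC50 is taken from dose-response curves of % inhibition, with three independent experiments.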

Assay [3] is described as follows: Ferric reducing antioxidant power. As to conditions: mean ± S.D. of three measurements. The method in brief: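 FRAP reagent is acetate buffer (300 mM, pH 3.6), TPTZ (10 mM in 40 mM HCl) and FeCl3·6H2O (20 mM) at 10:1:1, prewarmed 10 min at 37 °C. The test extract reacts with the reagent for 30 min at 37 °C, and Fe(II)-TPTZ is read at 593 nm. Values come from a ferrous sulfate calibration curve, as FeSO4 equivalents per g extract. Ascorbic acid is the reference; three independent experiments, mean ± SD.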

Assay [4] can be described thus: DPPH radical scavenging assay. Summed up: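 The test extract (6.25–400 ug/mL) is mixed 1:1 with 0.06 mM DPPH in absolute ethanol and incubated 30 min in the dark. Absorbance is read at 517 nm and corrected with a DPPH-free sample background. BHT is the standard. % inhibition = (Acontrol − Asample)/Acontrol × 100. IC50 comes from dose-response curves; three independent experiments, mean ± SD.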

For a further assay, the target named is T1, hyaluronidase (Bos taurus, UniProt Q2YDK3).
T1 sequence (Q2YDK3 36-553): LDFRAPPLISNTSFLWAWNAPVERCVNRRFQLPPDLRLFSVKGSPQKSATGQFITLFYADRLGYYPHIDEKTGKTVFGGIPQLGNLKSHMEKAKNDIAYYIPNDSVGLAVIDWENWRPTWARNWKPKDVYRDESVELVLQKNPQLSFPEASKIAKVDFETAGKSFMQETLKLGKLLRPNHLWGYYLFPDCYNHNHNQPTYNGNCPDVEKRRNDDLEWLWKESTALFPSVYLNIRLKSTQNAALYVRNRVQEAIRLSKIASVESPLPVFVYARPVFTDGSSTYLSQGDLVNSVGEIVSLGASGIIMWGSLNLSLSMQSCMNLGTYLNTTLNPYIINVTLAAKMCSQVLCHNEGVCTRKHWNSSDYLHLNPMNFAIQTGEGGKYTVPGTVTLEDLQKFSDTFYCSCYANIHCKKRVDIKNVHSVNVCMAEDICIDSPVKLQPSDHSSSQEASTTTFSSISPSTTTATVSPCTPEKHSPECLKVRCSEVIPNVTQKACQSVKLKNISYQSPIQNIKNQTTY
The experiment in a line: Hyaluronidase enzyme inhibitory assay. The format is biochemical. Conditions: concentration range 25–250 µg/mL. Summed up: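 The test extract in 10% DMSO is incubated with hyaluronidase 10 min at 37 °C, then with CaCl2 (12.5 mM solution) for 10 min. Sodium hyaluronate is added for 40 min at 37 °C. NaOH (0.9 M) and sodium borate (0.2 M) are added and heated 3 min at 100 °C. PDMAB (67 mM) is added for 10 min at 37 °C, and absorbance is read at 585 nm. Tannic acid is the reference; IC50 comes from dose-response curves, three independent experiments.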

porcine pancreatic elastase, sequence (P00772 27-266): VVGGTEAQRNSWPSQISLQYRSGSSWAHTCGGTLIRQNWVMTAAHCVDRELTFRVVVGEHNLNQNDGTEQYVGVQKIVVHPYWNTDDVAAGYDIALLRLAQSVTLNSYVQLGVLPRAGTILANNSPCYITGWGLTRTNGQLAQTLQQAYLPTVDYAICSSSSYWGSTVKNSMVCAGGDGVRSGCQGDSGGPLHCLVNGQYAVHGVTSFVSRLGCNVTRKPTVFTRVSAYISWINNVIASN

Turning to `O=C(O[C@@H]1Cc2c(O)cc(O)cc2O[C@@H]1c1cc(O)c(O)c(O)c1)c1cc(O)c(O)c(O)c1` [EGCG, epigallocatechin gallate], in assay [1], the “Collagenase inhibition IC50” value was 33.662 ± 0.302 µg/mL. In assay [2], the “Elastase inhibition IC50” value was 33.334 ± 0.299 µg/mL.

Compound `O=C1O[C@H]([C@@H](O)CO)C(O)=C1O` [Ascorbic acid] had an FRAP in assay [3] of 4794.7 ± 5.507 µM FeSO4/g extract.

As for `Cc1cc(C(C)(C)C)c(O)c(C(C)(C)C)c1` [BHT, butylated hydroxytoluene], the “DPPH (IC50)” value in assay [4] (mean ± S.D. of three measurements) is 20.721 ± 0.138 µg/mL. In assay [4] (unit as printed in the results text), this compound showed a DPPH radical scavenging IC50 of 20.72 ± 0.138 µg/mL.

As to tannic acid, the “Hyaluronidase inhibition IC50” value at hyaluronidase is 30.652 ± 0.626 µg/mL.
